Sampled rows, rich in hits. Any-hit rate of the full collection: about 3.6%.
HSF1 inhib: HSF1 inhibitors in luciferase reporter cells, primary screen, cell-based, NIH3T3, luminescence; NIH3T3-HGL HSE-luciferase, MG132-induced, luminescence 8 h; hits give low values; activity change, negative = inhibition, % at 7.5 µM (by protocol); hit rate 0.77% among 300,000;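 active = more than half of replicate wells show activity change below -50%, luminescence cut by over half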;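 also: luciferase reports HSF-1 transcriptional activity via heat shock element; 0% = median of DMSO wells and -100% = zero luminescence signal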
Hsp70 act: Hsp70 transcriptional activators, primary screen, cell-based, HeLa, Hsp70 promoter luciferase, luminescence, 10 µM; HeLa Hsp70 promoter luciferase reporter; scaled: vehicle 0, proteasome-inhibitor control 100%; activation, % at 10 µM; hit rate 0.04% among 200,000; AID 1203, 2008;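 active = activation above the mean across all tested compounds plus 3 SD, cutoff set per campaign, cut at about 5.5% in these data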;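 also: 100% = MG132 at 30 µM as the positive control and 0% = DMSO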
STAT3 act-1: IL-6 driven STAT3 reporter potentiators, primary screen, U3A cells, luciferase, luminescence, MLSCN library; AID 871, 2007; IL-6 STAT3-luciferase reporter; 100% = signal with IL-6 EC80 alone; activation (% of control), % at 5.6 µM; hit rate 0.91% among 190,000;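 active = activation above the screen-wide mean of compound activation plus 3 SD, cut at about 130% in these data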;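 also: 0% = background luminescence of wells with medium and substrate only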
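Material: STAT1-lacking human U3A cells, STAT3 luciferase reporter | Benchmarks: IL-6-only wells as 100% reference | Probe or stimulus: IL-6 (33 ng/mL) | Timing: Compound 1 h, then IL-6 6 h at 37 °C | Detection: Luminescence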
AHR activator: AHR activators, primary screen, cell-based, luminescence, luciferase reporter, human; Aryl hydrocarbon receptor (Homo sapiens), P35869; AHR-responsive luciferase reporter cells; activation, % at 5 µM; hit rate 2.5% among 320,000; AID 2796, 2010; in the data active = activation above about 47%;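 also: 0% = vehicle wells and 100% = reference agonist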
PERK inhibitor: block of dimerizer-induced PERK translation repression, primary screen, PERK inhibitor project, CHO PERK-DD cells, SEAP luminescence, HTS | AID 1416, 2008 | hit rate 0.17% among 220,000 | CHO PERK-DD fusion, SEAP luminescence translation reporter | inhibition, % at 5.6 µM;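 active = inhibition above the mean inhibition of all tested compounds plus 3 SD, set separately per screening campaign, cut at about 2.9% in these data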;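 also: PERK kinase domain activated by AP20187 dimerizer at 100 nM; 0% = DMSO with dimerizer and 100% = rapamycin at 8.4 µM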
PolyA inhibitor: polyadenylation inhibitors in yeast reporter cells, primary screen, luminescence, S. cerevisiae; S. cerevisiae SKY197-pL101 polyadenylation reporter, beta-gal luminescence; efflux-impaired pdr1/pdr3 knockout yeast; score 100 = 6 SD above DMSO; activity score, % at 12 µM; hit rate 0.02% among 300,000;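 active = lowest replicate activity score at least 50, where 100 means six control SD above control mean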;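 also: yeast exposed to compound for 9 h at 30 °C; higher score means more reporter readthrough which indicates perturbed polyadenylation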
STAT3 act-2: STAT3 reporter potentiators, retest of hits, confirmation, U3A cells, luciferase, luminescence; shares compounds with STAT3 act-1; IL-6 potentiation; U3A cells lack STAT1; 100 means same as IL-6 alone; potentiation (% of control), % at 5.7 µM; hit rate 64% among 1,200;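 active = percent activation of the STAT3 luciferase reporter above a set limit taken from the earlier primary screen, cut at about 130% in these data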;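 also: 0% = background signal of medium plus substrate and 100% = median of IL-6 with DMSO wells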
NFkB act STAT3ct: NF-kB reporter activators in human cells, counter-screen for STAT3 activator project. hit rate 11% among 1,200. NF-kappaB reporter activation. shares compounds with STAT3 act-1. activation (% of control), % at 5.7 µM; in the data active = activation above about 120%;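 also: reporter induced by TNF-alpha stimulation; 100% = median of stimulated DMSO wells and 0% = no signal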
STAT1 act: STAT1 reporter activators, IFN-gamma induced, counter-screen for STAT3 activator project, cell-based, NIH 3T3, luciferase luminescence; shares compounds with STAT3 act-1; activation (% of control), % at 5.7 µM; hit rate 13% among 1,200; NIH 3T3 STAT1-luciferase reporter;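 active = activation above the solvent-only control well mean plus 3 SD, set per screening run, cut at about 120% in these data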;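 also: 100% = IFN-gamma with DMSO median signal so 100% means no change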
* marks the source's active call; other numbers are inactive results; . = not tested or not shown.

SMILES	HSF1 inhib	Hsp70 act	STAT3 act-1	AHR activator	PERK inhibitor	PolyA inhibitor	STAT3 act-2	NFkB act STAT3ct	STAT1 act
CCC(=O)N1N=C(c2ccc(NS(=O)(=O)c3ccccc3)cc2)CC1c1ccco1 (stereo unspecified)	.	.	.	0.3	.	.	.	.	.
CC1COc2ccccc2N1C(=O)c1ccc(Cl)nc1 (stereo unspecified)	-5.4	0.1	144.7*	41.0	0.4	-15.9	135.6*	104.2	100.5
COc1ccccc1N1CCN(C(=O)c2cccc(S(=O)(=O)Nc3ccccc3F)c2)CC1	.	.	.	2.0	.	.	.	.	.
CCCC(=O)Nc1nc2ccc(NC(=O)c3ccc(Br)o3)cc2s1	5.1	-0.1	90.6	44.5	-1.3	-17.9	.	.	.
Cc1nnsc1C(=O)Nc1ccc(S(=O)(=O)N2CCC(C)CC2)cc1	-2.3	.	.	4.4	.	10.4	.	.	.
COC(=O)c1cccc(C(=O)Nc2ccc(C)cc2Br)n1	-1.0	0.0	140.8*	-3.0	-0.4	-11.4	129.8	109.3	102.7
Cc1ccccc1N1CCN(Cc2c[nH]c3ccccc23)CC1	-6.3	-0.2	143.5*	8.2	-1.0	-3.9	137.1*	99.2	95.9
COc1cccc(CC2(CO)CCCN(Cc3cc4ccccc4[nH]3)C2)c1 (stereo unspecified)	-0.4	0.2	147.8*	15.4	0.8	15.2	145.2*	100.0	88.9
Cc1cccc(C2c3[nH]c4ccccc4c3CCN2Cc2cccn2-c2ncccn2)c1 (stereo unspecified)	-3.1	-0.1	149.4*	25.5	0.9	22.3	156.1*	105.9	98.0
O=C(CCc1ccccc1)NNC(=O)Cc1ccccc1	-10.3	0.2	97.9	0.0	0.9	-8.6	.	.	.
CN(C)c1nc(Nn2cnnc2)nc(N(C)C)n1	-2.8	.	.	0.1	2.2	16.6	.	.	.
Cc1cc(C(=O)c2ccc3ccccc3c2)c(C)o1	2.3	.	.	-0.4	.	-6.1	.	.	.
CC(C)NC(=O)c1cc2c(-c3ccc(Cl)cc3)nn(C)c2s1	2.7	0.1	158.0*	59.3*	1.0	7.0	150.3*	108.9	105.5
[O-]/C(=C(\C(=S)Nc1cccc2ccccc12)[n+]1ccccc1)c1cccs1	-0.1	-0.4	143.1*	36.1	0.7	4.3	136.3*	105.7	91.8
Cc1cs/c(=N/C(=S)Nc2ccccc2)n1C	18.2	0.0	93.9	20.5	-0.1	-15.3	.	.	.
Cc1cccc(Nc2nc3c(s2)CCCC3)c1	8.9	0.1	106.8	10.4	0.8	-15.9	.	.	.
COc1ccc(C)cc1-n1nnnc1SCc1nc2ccccc2s1	1.4	0.0	146.9*	34.3	-0.5	-15.6	144.4*	119.2	127.7*
COc1cc(NC(=O)c2cc3ccccc3o2)c(OC)cc1Br	-15.2	-0.1	149.4*	43.7	0.4	-3.1	135.4*	100.9	101.8
O=C(Nc1nccs1)c1c(O)c2cccc3c2n(c1=O)CCC3	2.1	0.0	153.6*	29.3	1.1	-2.6	167.4*	98.8	98.2
CC1CC(C)CN(C(=O)CSC2=Nc3ccccc3C3=NC(Cc4c[nH]c5ccccc45)C(=O)N23)C1 (stereo unspecified)	1.0	-0.2	140.2*	12.7	-1.2	26.0	129.4	105.0	109.2
CCCCNC(=O)c1cc2c(-c3ccc(Cl)cc3)nn(C)c2s1	0.8	-0.2	138.4*	50.4*	0.2	-13.0	151.3*	110.6	105.2
COC(=O)c1cccc(C(=O)Nc2cnc3ccccc3c2)n1	.	-0.3	183.3*	44.2	-0.2	.	162.4*	111.5	122.2*
CCOc1ccc2[nH]c3c(NCCCOC)ncnc3c2c1	1.9	.	.	.	.	-4.3	.	.	.
CCOC(=O)c1c(C)[nH]c(C)c1C(=O)COC(=O)c1ccc([N+](=O)[O-])s1	.	.	.	2.1	.	.	.	.	.
CCOc1ccc2c(c1)C(c1cccs1)=NNC(c1cccnc1)=N2	-5.8	-0.1	100.7	26.6	-0.4	-7.2	.	.	.
SMILES	HSF1 inhib	Hsp70 act	STAT3 act-1	AHR activator	PERK inhibitor	PolyA inhibitor	STAT3 act-2	NFkB act STAT3ct	STAT1 act
COc1ccc(OC)c(NC(=O)c2sc3ncnc(N4CCN(c5ccccn5)CC4)c3c2C)c1	-7.5	.	.	-3.5	.	-7.7	.	.	.
COc1ccccc1C(=O)NNC1=C(C(=O)C(F)(F)F)CCC1	-8.3	-0.3	150.3*	16.1	1.1	11.1	127.6	105.5	101.8
O=C1OCC2=C1C(c1ccc3c(c1)OCO3)c1cc3c(cc1O2)OCO3 (stereo unspecified)	15.4	.	.	.	.	.	.	.	.
CCOc1ccccc1-c1nnc(SCC(=O)NC2CC3CCC2C3)n1CC (stereo unspecified)	9.9	-0.2	159.6*	19.8	-0.9	0.1	168.6*	127.5*	162.4*
CCN1CCCC1CNC(=O)c1cc2c(-c3ccc(Cl)cc3)nn(C)c2s1 (stereo unspecified)	-17.5	0.5	170.1*	59.3*	-1.6	19.4	155.9*	105.8	91.4
Nc1cc(C(=O)c2ccccc2)ccc1[N+](=O)[O-]	6.3	-0.3	95.8	-3.2	-0.9	-2.8	.	.	.
Oc1[nH]c2ccccc2c1N=Nc1ccccc1Cl	-56.0	.	.	.	.	.	.	.	.
COc1ccccc1C(=O)Nc1cc(Cl)ccc1O	18.5	-0.1	151.1*	34.7	1.0	-6.4	161.9*	109.0	114.2
Cc1ccc(C)c(C(=O)COC(=O)CN2C(=O)C3C4C=CC(C4)C3C2=O)c1 (stereo unspecified)	-0.7	.	.	-3.3	.	4.0	.	.	.
Cc1ccc(-n2nc(C)c3c2OC(N)=C(C#N)C3c2cccs2)cc1 (stereo unspecified)	0.8	-0.2	142.5*	68.0*	-0.9	-9.1	156.9*	109.6	94.1
Oc1cccc(C2c3[nH]c4ccccc4c3CCN2Cc2ccc3c(c2)CCO3)c1 (stereo unspecified)	-7.3	-0.2	141.2*	15.1	-0.1	-2.1	142.4*	104.2	94.4
CC1CN(Cc2ccc(Cl)cc2Cl)CC(C)O1 (stereo unspecified)	-14.4	-0.3	141.6*	3.5	1.1	-3.2	128.9	118.2	125.2*
